ChEMBL document CHEMBL1140214, “Antitumor activity of new substituted 3-(5-imidazo[2,1-b]thiazolylmethylene)-2-indolinones and 3-(5-imidazo[2,1-b]thiadiazolylmethylene)-2-indolinones: selectivity against colon tumor cells and effect on cell cycle-related events” (2008)
Activity calls are given as the source filed them. The rule behind the calls is not given here.

Experiments:
[1] = Antitumor activity against human Colon cancer cells after 48 hrs by SRB assay; format: functional, Cancer cell lines; details: for GI50 / TGI: Homo sapiens, Cancer cell lines, 48 h; for TGI: read-out: pTGI (converted)
Method in brief: (§1)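 NCI 60-cell panel two-stage screen: a single-dose pass at 10^-5 M, then five-dose testing for active compounds. Compounds were dissolved in DMSO and tested at five 10-fold dilutions, the highest 10^-4 M (10^-3 M in some cases). Results are given as the negative log molar concentration at three end points: pGI50, pTGI (total growth inhibition) and pLC50. Means are panel-subtype averages.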

Leukemia cell = experiment: Antitumor activity against human Leukemia cells after 48 hrs by SRB assay; format: functional; details: for TGI: read-out: pTGI (converted); method in brief: as §1
HT-29 [2] = experiment: Inhibition of cell proliferation in human HT-29 cells at 2 uM; format: functional, cell-based
Method in brief: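 HT-29 cells in RPMI 1640 with 10% FBS were exposed to compound in fresh medium 24 h after plating, with DMSO controls. Cells were counted daily and viability was checked by Trypan blue exclusion.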

[3] = Antitumor activity against human CNS cancer cells after 48 hrs by SRB assay; format: functional, Cancer cell lines; details: for TGI: read-out: pTGI (converted); method in brief: as §1
[4] = Antitumor activity against human renal cancer cells after 48 hrs by SRB assay; format: functional, Cancer cell lines; details: for TGI: read-out: pTGI (converted); method in brief: as §1
Melanoma cell = experiment: Antitumor activity against human Melanoma cells after 48 hrs by SRB assay; format: functional; details: for TGI: read-out: pTGI (converted); for CC50: read-out: pLC50 (the source's name) (converted); method in brief: as §1
HT-29 [5] = experiment: Cell cycle arrest in human HT-29 cells assessed as accumulation at G2/M phase after 24 hrs by flow cytometry; format: functional, cell-based
Method in brief: (§2)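 HT-29 cells were grown in RPMI 1640 with 10% FBS and 2 mM L-glutamine at 37 °C, 5% CO2, and treated 24 h after plating at 2 × 10^4 cells/cm^2. Exposure was 24 h at 0.5–2 µM test compound or 30 nM vincristine, with DMSO controls. Cells were stained with propidium iodide, RNase and NP-40 for 30 min in the dark, then DNA content was read by flow cytometry. Mean ± SEM, n=3.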

[6] = Antitumor activity against human prostate cancer cells after 48 hrs by SRB assay; format: functional, Cancer cell lines; details: for TGI: read-out: pTGI (converted); method in brief: as §1
HT-29 [7] = experiment: Increase in cellular tubulin condensation in human HT-29 cells at 1 uM after 24 hrs using DAPI staining by immunofluorescence technique; format: functional, cell-based
Method in brief: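 HT-29 cells on glass coverslips at 1 × 10^4 cells/cm^2 were treated 24 h at 1 µM, or with 30 nM vincristine. After fixation they were stained overnight at 4 °C with anti-α-tubulin mouse monoclonal, then 1 h at room temperature with FITC anti-mouse IgG, and counterstained with DAPI. Imaging was by laser scanning confocal microscopy.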

[8] = Antitumor activity against human Breast cancer cells after 48 hrs by SRB assay; format: functional, Cancer cell lines; details: for TGI: read-out: pTGI (converted); method in brief: as §1
[9] = Antitumor activity against human ovarian cancer cells after 48 hrs by SRB assay; format: functional, Cancer cell lines; details: for TGI: read-out: pTGI (converted); method in brief: as §1
[10] = biological target: T1, Ornithine decarboxylase (Homo sapiens) (UniProt P11926); experiment: Inhibition of ornithine decarboxylase in human HT-29 cells assessed as release of radioactive CO2 from [14C-carboxyl] ornithine; format: cell-based
T1 sequence (whole entry): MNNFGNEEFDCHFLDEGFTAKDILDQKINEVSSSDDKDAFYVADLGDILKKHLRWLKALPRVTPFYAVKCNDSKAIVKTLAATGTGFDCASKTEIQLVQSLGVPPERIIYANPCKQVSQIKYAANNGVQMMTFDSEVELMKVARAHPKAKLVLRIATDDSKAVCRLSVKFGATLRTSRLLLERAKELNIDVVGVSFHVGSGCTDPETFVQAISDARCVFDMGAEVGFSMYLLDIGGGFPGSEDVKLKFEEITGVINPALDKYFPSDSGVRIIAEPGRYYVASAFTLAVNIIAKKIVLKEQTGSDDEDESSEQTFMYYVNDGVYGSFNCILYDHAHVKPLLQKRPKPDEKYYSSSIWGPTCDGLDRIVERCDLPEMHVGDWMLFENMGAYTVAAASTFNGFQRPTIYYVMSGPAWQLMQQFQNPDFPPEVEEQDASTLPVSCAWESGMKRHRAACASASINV
Method in brief: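 Extracts were taken from HT-29 cells after 24 h exposure to the indicated concentrations of test compound or vincristine. ODC activity was read as 14CO2 released from [14C-carboxyl]ornithine. Mean ± SEM, n=3.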

HT-29 [11] = experiment: Cell cycle arrest in human HT-29 cells assessed as accumulation at G2/M phase at 2 uM after 24 hrs by flow cytometry; format: functional; method in brief: as §2
NSCLC = experiment: Antitumor activity against human NSCLC cells after 48 hrs by SRB assay; format: functional; details: for TGI: read-out: pTGI (converted); method in brief: as §1
HT-29 [12] = experiment: Induction of apoptosis in human HT-29 cells assessed as caspase activity after 48 hrs by fluorimetric assay; format: functional, cell-based
Method in brief: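 DEVDase (caspase) activity was measured fluorometrically in extracts of HT-29 cells treated for 24 or 48 h at the indicated concentrations.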

HT-29 [13] = experiment: Cell cycle arrest in human HT-29 cells assessed as accumulation at G2/M phase at 30 nM after 24 hrs by flow cytometry; format: functional, cell-based; method in brief: as §2
[14] = Homo sapiens, Leukemia cell, 48 h
[15] = Homo sapiens, Cancer cell lines, 48 h, read-out: pGI50 (converted)
[16] = Homo sapiens, Cancer cell lines, 48 h
[17] = Homo sapiens, Melanoma cell, 48 h, read-out: pGI50 (converted)
[18] = Homo sapiens, Melanoma cell, 48 h

COc1ccc2c(c1)/C(=C\c1c(C)nc3sc(C)nn13)C(=O)N2
GI [1]: 0.69 µM | GI50 [1]: 0.692 µM | TGI [1]: 41.7 µM | GI (Leukemia cell): 1.15 µM | GI50 (Leukemia cell; [14]): 1.15 µM | TGI (Leukemia cell; [14]): 38 µM | Activity (HT-29 [2]): Active | GI50 [3]: 2.51 µM | GI50 [3, 15]: 2.51 µM | TGI [3, 16]: 38 µM | GI [4]: 6.17 µM | GI50 [4, 16]: 6.17 µM | TGI [4, 16]: 91.2 µM | GI50 (Melanoma cell): 6.31 µM | GI50 (Melanoma cell; [17]): 6.31 µM | TGI (Melanoma cell; [18]): 69.2 µM | Activity (HT-29 [5]): Dose-dependent effect | GI [6]: 3.89 µM | GI50 [6, 16]: 3.89 µM | Activity (HT-29 [7]): Active | GI [8]: 2.63 µM | GI50 [8, 16]: 2.63 µM | TGI [8, 16]: 75.9 µM | GI [9]: 5.01 µM | GI50 [9, 16]: 5.01 µM | TGI [9, 16]: 72.4 µM | Activity [10]: Dose-dependent effect | Activity (HT-29 [11]): 58% | GI (NSCLC): 5.37 µM | GI50 (NSCLC; Homo sapiens, NSCLC, 48 h): 5.37 µM | TGI (NSCLC; Homo sapiens, NSCLC, 48 h): 56.2 µM | Activity (HT-29 [12]): Active

COc1ccc2c(c1)/C(=C\c1c(-c3ccc(C)cc3)nc3sc(C)cn13)C(=O)N2
GI [1]: 12.88 µM | GI50 [1]: 12.9 µM | TGI [1]: 66.1 µM | GI (Leukemia cell): 4.07 µM | GI50 (Leukemia cell; [14]): 4.07 µM | TGI (Leukemia cell; [14]): 51.3 µM | GI50 [3]: 14.45 µM | GI50 [3, 15]: 14.5 µM | GI [4]: 13.18 µM | GI50 [4, 16]: 13.2 µM | TGI [4, 16]: 67.6 µM | GI50 (Melanoma cell): 16.22 µM | GI50 (Melanoma cell; [17]): 16.2 µM | TGI (Melanoma cell; [18]): 55 µM | GI [6]: 4.68 µM | GI50 [6, 16]: 4.68 µM | GI [8]: 12.88 µM | GI50 [8, 16]: 12.9 µM | GI [9]: 18.2 µM | GI50 [9, 16]: 18.2 µM | TGI [9, 16]: 97.7 µM | GI (NSCLC): 14.45 µM | GI50 (NSCLC; Homo sapiens, NSCLC, 48 h): 14.5 µM | TGI (NSCLC; Homo sapiens, NSCLC, 48 h): 77.6 µM

Cc1cn2c(/C=C3/C(=O)Nc4ccc(O)cc43)c(-c3ccc(Cl)cc3)nc2s1
GI [1]: 24.55 µM | GI50 [1]: 24.5 µM | TGI [1]: 75.9 µM | GI (Leukemia cell): 12.59 µM | GI50 (Leukemia cell; [14]): 12.6 µM | LC50 (concentration killing 50% of cells) (Leukemia cell; [14]): 95.5 µM | TGI (Leukemia cell; [14]): 38.9 µM | GI50 [3]: 13.18 µM | LC50 [3, 16]: 81.3 µM | GI50 [3, 15]: 13.2 µM | TGI [3, 16]: 35.5 µM | GI [4]: 15.14 µM | GI50 [4, 16]: 15.1 µM | LC50 (concentration killing 50% of cells) [4, 16]: 87.1 µM | TGI [4, 16]: 50.1 µM | GI50 (Melanoma cell): 15.14 µM | GI50 (Melanoma cell; [17]): 15.1 µM | CC50 (Melanoma cell; [18]): 89.1 µM | TGI (Melanoma cell; [18]): 57.5 µM | GI [6]: 15.14 µM | GI50 [6, 16]: 15.1 µM | LC50 [6, 16]: 79.4 µM | TGI [6, 16]: 50.1 µM | GI [8]: 15.85 µM | GI50 [8, 16]: 15.8 µM | LC50 [8, 16]: 95.5 µM | TGI [8, 16]: 56.2 µM | GI [9]: 13.8 µM | GI50 [9, 16]: 13.8 µM | LC50 (concentration killing 50% of cells) [9, 16]: 89.1 µM | TGI [9, 16]: 44.7 µM | GI (NSCLC): 16.6 µM | GI50 (NSCLC; Homo sapiens, NSCLC, 48 h): 16.6 µM | LC50 (NSCLC; Homo sapiens, NSCLC, 48 h): 91.2 µM | TGI (NSCLC; Homo sapiens, NSCLC, 48 h): 55 µM

CC[C@]1(O)C[C@H]2CN(CCc3c([nH]c4ccccc34)[C@@](C(=O)OC)(c3cc4c(cc3OC)N(C=O)[C@H]3[C@@](O)(C(=O)OC)[C@H](OC(C)=O)[C@]5(CC)C=CCN6CC[C@]43[C@@H]65)C2)C1.O=S(=O)(O)O [VINCRISTINE SULFATE]
GI [1]: 0.1 µM | GI50 [1]: 0.1 µM | TGI [1]: 3.98 µM | GI (Leukemia cell): 0.1 µM | GI50 (Leukemia cell; [14]): 0.1 µM | TGI (Leukemia cell; [14]): 15.8 µM | GI50 [3, 15]: 0.126 µM | TGI [3, 16]: 6.31 µM | Activity (HT-29 [13]): Active | GI [4]: 0.32 µM | GI50 [4, 16]: 0.316 µM | TGI [4, 16]: 20 µM | GI50 (Melanoma cell; [17]): 0.158 µM | CC50 (Melanoma cell; [18]): 251 µM | TGI (Melanoma cell; [18]): 7.94 µM | GI [6]: 0.13 µM | GI50 [6, 16]: 0.126 µM | TGI [6, 16]: 6.31 µM | GI [8]: 0.32 µM | GI50 [8, 16]: 0.316 µM | TGI [8, 16]: 7.94 µM | GI [9]: 0.32 µM | GI50 [9, 16]: 0.316 µM | TGI [9, 16]: 20 µM | Activity [10]: Active | GI (NSCLC): 0.25 µM | GI50 (NSCLC; Homo sapiens, NSCLC, 48 h): 0.251 µM | TGI (NSCLC; Homo sapiens, NSCLC, 48 h): 15.8 µM

COc1ccc2c(c1)/C(=C\c1c(-c3cc(OC)ccc3OC)nc3sc(C)cn13)C(=O)N2C
GI [1]: 33.11 µM | GI50 [1]: 33.1 µM | TGI [1]: 81.3 µM | GI (Leukemia cell): 15.85 µM | GI50 (Leukemia cell; [14]): 15.8 µM | TGI (Leukemia cell; [14]): 63.1 µM | GI50 [3]: 23.99 µM | GI50 [3, 15]: 24 µM | TGI [3, 16]: 74.1 µM | GI [4]: 30.9 µM | GI50 [4, 16]: 30.9 µM | TGI [4, 16]: 97.7 µM | GI50 (Melanoma cell): 25.12 µM | GI50 (Melanoma cell; [17]): 25.1 µM | TGI (Melanoma cell; [18]): 56.2 µM | GI [6]: 30.9 µM | GI50 [6, 16]: 30.9 µM | TGI [6, 16]: 97.7 µM | GI [8]: 28.84 µM | GI50 [8, 16]: 28.8 µM | TGI [8, 16]: 95.5 µM | GI [9]: 25.7 µM | GI50 [9, 16]: 25.7 µM | TGI [9, 16]: 91.2 µM | GI (NSCLC): 28.84 µM | GI50 (NSCLC; Homo sapiens, NSCLC, 48 h): 28.8 µM | TGI (NSCLC; Homo sapiens, NSCLC, 48 h): 89.1 µM
